Series [1] deals with Burkholderia cenocepacia. The experiment in a line: Antimicrobial activity against Burkholderia cenocepacia 07-34 expressing beta-lactamase PenB1. The class given is functional. The essentials:
(§1)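 MICs measured by broth microdilution and by Etest on clinical B. cenocepacia isolates grown for 18 h in Trypticase soy broth (30°C and 37°C). Susceptibility was read against CLSI guidelines.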

The subject of series [2] is Burkholderia cenocepacia. Put plainly: Antimicrobial activity against Burkholderia cenocepacia 09-54 expressing beta-lactamase PenB2. The class given is functional. The essentials: as §1
Series [3] relates to Burkholderia cenocepacia. The experiment in a line: Antimicrobial activity against Burkholderia cenocepacia 212 expressing beta-lactamase PenB3. The class given is functional. In outline:
as §1

Series [4] relates to Burkholderia cenocepacia. The experiment in a line: Antimicrobial activity against Burkholderia cenocepacia 5007902 expressing beta-lactamase PenB4. Type of series: functional. In outline: as §1
The subject of series [5] is Escherichia coli. Put plainly: Antimicrobial activity against Escherichia coli TOP10 harboring beta-lactamase PenB1. Type of series: functional. In outline: (§2)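 MICs by broth microdilution and Etest, interpreted per CLSI guidelines. Strains tested were host E. coli TOP10, and TOP10 carrying pBcSau13 (pBK-CMV vector, kanamycin-resistant) holding a Sau3AI fragment of B. cenocepacia 212 DNA that encodes PenB1.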

Series [6] concerns Escherichia coli. The experiment in a line: Antimicrobial activity against Escherichia coli TOP10. Type of series: functional. In outline: as §2
Substrate in series [7]: CC(=O)OCC1=C(C(=O)O)N2C(=O)[C@@H](NC(=O)Cc3cccs3)[C@H]2SC1
To be noted: Burkholderia cenocepacia; 07-34.

Substrate in series [8]: CC(C)(O/N=C(\C(=O)N[C@@H]1C(=O)N2C(C(=O)[O-])=C(C[n+]3ccccc3)CS[C@H]12)c1csc(N)n1)C(=O)O
To be noted: Burkholderia cenocepacia; 07-34.

Substrate in series [9]: CC1(C)S[C@@H]2[C@H](NC(=O)Cc3ccccc3)C(=O)N2[C@H]1C(=O)O
To be noted: Burkholderia cenocepacia; 07-34.

Substrate in series [10]: CC1(C)S[C@@H]2[C@H](NC(=O)[C@H](C(=O)O)c3ccsc3)C(=O)N2[C@H]1C(=O)O
To be noted: Burkholderia cenocepacia; 07-34.

Substrate in series [11]: CC1(C)S[C@@H]2[C@H](NC(=O)[C@H](N)c3ccccc3)C(=O)N2[C@H]1C(=O)O
To be noted: Burkholderia cenocepacia; 07-34.

Substrate in series [12]: CCN1CCN(C(=O)N[C@@H](C(=O)N[C@@H]2C(=O)N3[C@@H]2SC(C)(C)[C@@H]3C(=O)O)c2ccccc2)C(=O)C1=O
To be noted: Burkholderia cenocepacia; 07-34.

Substrate in series [13]: CO/N=C(\C(=O)N[C@@H]1C(=O)N2C(C(=O)O)=C(COC(C)=O)CS[C@H]12)c1csc(N)n1
To be noted: Burkholderia cenocepacia; 07-34.

Substrate in series [14]: CO/N=C(\C(=O)N[C@@H]1C(=O)N2C(C(=O)O)=C(COC(N)=O)CS[C@H]12)c1ccco1
To be noted: Burkholderia cenocepacia; 07-34.

Substrate in series [15]: CO/N=C(\C(=O)N[C@@H]1C(=O)N2C(C(=O)[O-])=C(C[N+]3(C)CCCC3)CS[C@H]12)c1csc(N)n1
To be noted: Burkholderia cenocepacia; 07-34.

Substrate in series [16]: C[C@@H](O)[C@H]1C(=O)N2C(C(=O)O)=C(SCCNC=N)C[C@H]12
To be noted: Burkholderia cenocepacia; 07-34.

Substrate in series [17]: C[C@@H](O)[C@H]1C(=O)N2C(C(=O)O)=C(S[C@@H]3CN[C@H](C(=O)N(C)C)C3)[C@H](C)[C@H]12
To be noted: Burkholderia cenocepacia; 07-34.

Substrate in series [18]: C[C@H]1[C@H](NC(=O)/C(=N\OC(C)(C)C(=O)O)c2csc(N)n2)C(=O)N1S(=O)(=O)O
To be noted: Burkholderia cenocepacia; 07-34.

Substrate in series [19]: CC(=O)OCC1=C(C(=O)O)N2C(=O)[C@@H](NC(=O)Cc3cccs3)[C@H]2SC1
To be noted: Burkholderia cenocepacia; 07-34. This is another data set of the same source.

Substrate in series [20]: CC(C)(O/N=C(\C(=O)N[C@@H]1C(=O)N2C(C(=O)[O-])=C(C[n+]3ccccc3)CS[C@H]12)c1csc(N)n1)C(=O)O
To be noted: Burkholderia cenocepacia; 07-34. This is another data set of the same source.

Substrate in series [21]: CC1(C)S[C@@H]2[C@H](NC(=O)Cc3ccccc3)C(=O)N2[C@H]1C(=O)O
To be noted: Burkholderia cenocepacia; 07-34. This is another data set of the same source.

Substrate in series [22]: CC1(C)S[C@@H]2[C@H](NC(=O)[C@H](C(=O)O)c3ccsc3)C(=O)N2[C@H]1C(=O)O
To be noted: Burkholderia cenocepacia; 07-34. The source holds these as a separate data set.

Substrate in series [23]: CC1(C)S[C@@H]2[C@H](NC(=O)[C@H](N)c3ccccc3)C(=O)N2[C@H]1C(=O)O
To be noted: Burkholderia cenocepacia; 07-34. The source holds these as a separate data set.

Substrate in series [24]: CCN1CCN(C(=O)N[C@@H](C(=O)N[C@@H]2C(=O)N3[C@@H]2SC(C)(C)[C@@H]3C(=O)O)c2ccccc2)C(=O)C1=O
To be noted: Burkholderia cenocepacia; 07-34. The source holds these as a separate data set.

Substrate in series [25]: CO/N=C(\C(=O)N[C@@H]1C(=O)N2C(C(=O)O)=C(COC(C)=O)CS[C@H]12)c1csc(N)n1
To be noted: Burkholderia cenocepacia; 07-34. The source holds these as a separate data set.

Substrate in series [26]: CO/N=C(\C(=O)N[C@@H]1C(=O)N2C(C(=O)O)=C(COC(N)=O)CS[C@H]12)c1ccco1
To be noted: Burkholderia cenocepacia; 07-34. The source holds these as a separate data set.

Substrate in series [27]: CO/N=C(\C(=O)N[C@@H]1C(=O)N2C(C(=O)[O-])=C(C[N+]3(C)CCCC3)CS[C@H]12)c1csc(N)n1
To be noted: Burkholderia cenocepacia; 07-34. This is another data set of the same source.

Substrate in series [28]: C[C@@H](O)[C@H]1C(=O)N2C(C(=O)O)=C(SCCNC=N)C[C@H]12
To be noted: Burkholderia cenocepacia; 07-34. This is another data set of the same source.

Substrate in series [29]: C[C@@H](O)[C@H]1C(=O)N2C(C(=O)O)=C(S[C@@H]3CN[C@H](C(=O)N(C)C)C3)[C@H](C)[C@H]12
To be noted: Burkholderia cenocepacia; 07-34. This is another data set of the same source.

Substrate in series [30]: C[C@H]1[C@H](NC(=O)/C(=N\OC(C)(C)C(=O)O)c2csc(N)n2)C(=O)N1S(=O)(=O)O
To be noted: Burkholderia cenocepacia; 07-34. The source holds these as a separate data set.

Converted amounts (≈) assume the structure as drawn.

In general, MIC refers to the lowest concentration found to suppress growth. Read a low MIC as a more susceptible organism. Take `CC(C)(O/N=C(\C(=O)N[C@@H]1C(=O)N2C(C(=O)[O-])=C(C[n+]3ccccc3)CS[C@H]12)c1csc(N)n1)C(=O)O` [CEFTAZIDIME]: the MIC was 4 µg/mL (≈ 7.32 µM) in the series with Burkholderia cenocepacia [1]; 32 µg/mL (≈ 58.5 µM) with Burkholderia cenocepacia [2]; 16 µg/mL (≈ 29.3 µM) with Burkholderia cenocepacia [3]; 0.25 µg/mL (≈ 0.457 µM) in the series with Burkholderia cenocepacia [4]; 1 µg/mL (≈ 1.83 µM) with Escherichia coli [5]; 0.5 µg/mL (≈ 0.915 µM) in the series on Escherichia coli [6].
For `C[C@H]1[C@H](NC(=O)/C(=N\OC(C)(C)C(=O)O)c2csc(N)n2)C(=O)N1S(=O)(=O)O` [AZTREONAM], the MIC came out at 4 µg/mL (≈ 9.19 µM) in the series on Burkholderia cenocepacia [1]; 512 µg/mL (≈ 1180 µM) in the series with Burkholderia cenocepacia [2]; 512 µg/mL (≈ 1180 µM) against Burkholderia cenocepacia [3]; 16 µg/mL (≈ 36.7 µM) in the series with Burkholderia cenocepacia [4]; 0.5 µg/mL (≈ 1.15 µM) against Escherichia coli [5].
With `C[C@@H](O)[C@H]1C(=O)N2C(C(=O)O)=C(SCCNC=N)C[C@H]12` [IMIPENEM ANHYDROUS], the minimum inhibitory concentration (MIC) was determined as 8 µg/mL (≈ 26.7 µM) in the series with Burkholderia cenocepacia [1]; 16 µg/mL (≈ 53.4 µM) against Burkholderia cenocepacia [2]; 16 µg/mL (≈ 53.4 µM) against Burkholderia cenocepacia [3]; 8 µg/mL (≈ 26.7 µM) against Burkholderia cenocepacia [4]; 0.5 µg/mL (≈ 1.67 µM) in the series on Escherichia coli [5].
With `CO/N=C(\C(=O)N[C@@H]1C(=O)N2C(C(=O)O)=C(COC(N)=O)CS[C@H]12)c1ccco1` [CEFUROXIME], the minimal inhibitory concentration (MIC) with Burkholderia cenocepacia [1] was determined as 16 µg/mL (≈ 37.7 µM); with Burkholderia cenocepacia [2], 512 µg/mL (≈ 1210 µM); in the series on Burkholderia cenocepacia [3], 512 µg/mL (≈ 1210 µM); in the series on Burkholderia cenocepacia [4] it was 32 µg/mL (≈ 75.4 µM); against Escherichia coli [5] it was 16 µg/mL (≈ 37.7 µM); in the series on Escherichia coli [6], 8 µg/mL (≈ 18.9 µM).

B1: PenB class A beta-lactamase (Burkholderia cenocepacia), B8R6A5 (protein)
chain: MTYSSKRRTLLLAAATAPLVLTATACASRQAAAPDPATAAAAAAADAMAPAAAAATLADLERDAGGRLGVCAIDTASGRVIEHRAGERFPFCSTFKAMLSAAVLAQSVERPGLLQQRVKYTKADLVNYSPVSEKHVGAGMTVAALCEATIQYSDNSAANLLMKLIGGPSAVTAYARSIGDDAFRLDRWETELNTALPGDPRDTTTPAAMAASIRVLTLGDALPAAQRAQLVAWLRGNKVGDKRIRAGVPAGWTVGDKTGTGDYGTTNDAGVIWPTSRAPIVLAVYYTQTRADARAKDDVIASVARIVAQTFG
As a reminder, the Km is the substrate concentration at which the rate is half of its maximum. One may read the kcat as the maximal rate divided by the concentration of active sites. As usually defined, the kcat/Km is the turnover number divided by the Michaelis constant. Turning to B1, the Km in series [7] came to 100 µM; in series [8], 3000 µM; in series [9], 25 µM; in series [10] it was 60 µM; in series [11], 100 µM; in series [12] it was 10 µM. Besides, the Km in [13] turned out to be 150 µM; in series [14], 80 µM; in series [15] it was 1000 µM; in series [16] it was 60 µM; in series [17], 2500 µM; in series [18] it was 2500 µM. Also, the catalytic constant (kcat) in [7] was determined as 300 s⁻¹; in [8], 1.5 s⁻¹; in series [9] it was 130 s⁻¹; in [10], 15 s⁻¹; in series [11], 70 s⁻¹; in series [12], 5 s⁻¹. Further, the kcat in [13] was 20 s⁻¹; in series [14], 170 s⁻¹; in series [15], 10 s⁻¹; in [16], 0.1 s⁻¹; in series [17], 1 s⁻¹; in series [18] it was 30 s⁻¹. Moreover, the kcat/Km in series [19] is 3e+06 M⁻¹ s⁻¹; in series [20] it was 500000 M⁻¹ s⁻¹; in series [21], 5.2e+06 M⁻¹ s⁻¹; in series [22], 250000 M⁻¹ s⁻¹; in [23], 700000 M⁻¹ s⁻¹; in series [24], 500000 M⁻¹ s⁻¹. The kcat/Km in series [25] amounted to 130000 M⁻¹ s⁻¹; in series [26], 2.1e+06 M⁻¹ s⁻¹; in [27], 1e+07 M⁻¹ s⁻¹; in series [28], 2e+06 M⁻¹ s⁻¹; in [29], 500 M⁻¹ s⁻¹; in series [30], 1e+07 M⁻¹ s⁻¹.

For the origin of these results see ChEMBL document CHEMBL1629643, “Naturally occurring Class A ss-lactamases from the Burkholderia cepacia complex” (Antimicrob Agents Chemother, 2009).
